In ChEMBL document CHEMBL1138297, “Design, synthesis, and multivariate quantitative structure-activity relationship of salicylanilides--potent inhibitors of type III secretion in Yersinia” (J Med Chem, 2007):

Experiments:
[1] = test system: Yersinia pseudotuberculosis; assay: Effect on T3S in Yersinia pseudotuberculosis 3 pIB29 assessed as inhibition of light emission at 0.5 uM by luciferase reporter gene assay
Summary of the method: (§1)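 YPIII pIB29 (yopE-luxAB) reporter strain grown overnight at ambient temperature in BHI with 5 mM EGTA and 20 mM MgCl2 to deplete calcium. Culture adjusted to OD600 0.15-0.25 and added to compounds in DMSO (final ≤1%). Incubated 1 h at ambient temperature with shaking, then 2 h at 37 °C. Decanal substrate added and luminescence read at once. Triplicates; repeated on ≥2 occasions.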

[2] = test system: Yersinia pseudotuberculosis; assay: Effect on T3S in Yersinia pseudotuberculosis 3 pIB29 assessed as inhibition of light emission at 10 uM by luciferase reporter gene assay; summary of the method: as §1
[3] = test system: Yersinia pseudotuberculosis; assay: Effect on T3S in Yersinia pseudotuberculosis 3 pIB29 assessed as inhibition of light emission at 5 uM by luciferase reporter gene assay; summary of the method: as §1
[4] = test system: Yersinia pseudotuberculosis; assay: Effect on T3S in Yersinia pseudotuberculosis 3 pIB29 assessed as inhibition of light emission at 2 uM by luciferase reporter gene assay; summary of the method: as §1
[5] = test system: Yersinia pseudotuberculosis; assay: Effect on T3S in Yersinia pseudotuberculosis 3 pIB29 assessed as inhibition of light emission at 20 uM by luciferase reporter gene assay; summary of the method: as §1
[6] = test system: Yersinia pseudotuberculosis; assay: Effect on T3S in Yersinia pseudotuberculosis 3 pIB29 assessed as inhibition of light emission at 50 uM by luciferase reporter gene assay; summary of the method: as §1
[7] = test system: Yersinia pseudotuberculosis; assay: Effect on T3S in Yersinia pseudotuberculosis 3 pIB29 assessed as inhibition of light emission at 1 uM by luciferase reporter gene assay; summary of the method: as §1
[8] = test system: Yersinia pseudotuberculosis; assay: Effect on T3S in Yersinia pseudotuberculosis 3 pIB29 assessed as inhibition of light emission at 100 uM by luciferase reporter gene assay; summary of the method: as §1

| SMILES | inhibition [1] [%] | inhibition [2] [%] | inhibition [3] [%] | inhibition [4] [%] | inhibition [5] [%] | inhibition [6] [%] | inhibition [7] [%] | inhibition [8] [%] |
| --- | --- | --- | --- | --- | --- | --- | --- | --- |
| CC(=O)Oc1ccc(I)cc1C(=O)Nc1ccc(Cl)cc1 | 58 | 99 | 99 | 92 | 100 | 100 | 73 | 100 |
| CC(=O)Oc1c(I)cc(I)cc1C(=O)Nc1ccc(SC(F)(F)F)cc1 | 11 | 72 | 60 | 19 | 71 | 71 | 11 | 75 |
| CC(=O)Oc1c(Cl)cc(Cl)c(Cl)c1C(=O)Nc1ccc(SC(F)(F)F)cc1 | 5 | 67 | 47 | 42 | 95 | 89 | 15 | 92 |
| O=C(Nc1ccc(F)cc1)c1cc(I)cc(I)c1O | 5 | 62 | 26 | 6 | 78 | 99 | 3 | 100 |
| CC(=O)Oc1ccc(I)cc1C(=O)Nc1ccc(Br)cc1 | 54 | 98 | 100 | 94 | 100 | 100 | 71 | 100 |
| CC(=O)Oc1ccc(Cl)cc1C(=O)Nc1ccc(Cl)c(C)c1 | 15 | 99 | 91 | 62 | 100 | 100 | 50 | 100 |
| O=C(Nc1ccc(Cl)cc1)c1cc(I)cc(I)c1O | 15 | 100 | 95 | 60 | 100 | 100 | 47 | 99 |
| CC(=O)Oc1ccc(I)cc1C(=O)Nc1ccc(SC(F)(F)F)cc1 | 17 | 58 | 56 | 80 | 74 | 99 | 52 | 100 |
| O=C(Nc1ccc(SC(F)(F)F)cc1)c1cccc(Cl)c1O | -2 | 61 | 38 | 13 | 81 | 99 | 3 | 100 |
| O=C(Nc1ccc(Br)cc1)c1cccc(Cl)c1O | 5 | 24 | 12 | 12 | 62 | 96 | 6 | 100 |
| CC(=O)Oc1c(Cl)cccc1C(=O)Nc1ccc(Br)cc1 | -2 | 18 | 12 | 9 | 36 | 78 | 8 | 99 |
